Assay results of several laboratories.
Cell line: A549
Read-out: cell growth or viability

Compound | test | conditions | quantity | result
C=C(C)C(O)Cc1c(O)c(CC=C(C)C)c2occ(-c3ccc(O)cc3)c(=O)c2c1O (stereo not drawn) | MTT | 100 µg/mL | viability | 91.6%
O=C1OC2(c3cc(Cl)c(O)cc3Oc3cc(O)c(Cl)cc32)c2ccccc21 | CCK-8 | 48 h | CC50 | > 200 µM
Nc1nc(N)c2nc(CNc3ccc(C(=O)NCCc4ccccc4)cc3)cnc2n1 | ATP luminescence | – | GI50 | 38.8 µM
O=C(O)CCCC/C=C\CCCc1ccccc1 | MTS | – | IC50 | 61 µM
O=C1OC2(c3cc(I)c(O)c(I)c3Oc3c2cc(I)c(O)c3I)c2c(Cl)c(Cl)c(Cl)c(Cl)c21 | CCK-8 | 48 h | CC50 | > 200 µM
C=C(C)[C@H](CC=C(C)C)Cc1c(O)cc(OC)c(C(=O)/C=C/c2ccc(O)cc2O)c1O | MTT | – | IC50 | 57.1 µM
CN(Cc1cnc2nc(N)nc(N)c2n1)c1ccc(C(=O)N2CCCCC2)cc1 | ATP luminescence | – | GI50 | 34.9 µM
CCCCCCCCCC#CCCCCC(=O)O | MTS | 24 h | IC50 | 16 µM
Nc1nc(N)c2nc(CNc3ccc(C(=O)c4ccccc4)cc3)cnc2n1 | ATP luminescence | – | GI50 | 13.7 µM
O=C1OC2(c3ccccc31)c1ccc(O)c(Cl)c1Oc1c2ccc(O)c1Cl | CCK-8 | 48 h | CC50 | > 200 µM
O=C(O)CCCCC#CCCCC1CCCCC1 | MTS | 24 h | IC50 | 40 µM
O=C1OC2(c3ccc(O)cc3Oc3cc(O)ccc32)c2ccccc21 | CCK-8 | 48 h | CC50 | > 200 µM
COc1cc2oc(-c3ccc(O)cc3O)c(CC=C(C)C)c(=O)c2c(O)c1/C=C/C(C)C | crystal violet | 72 h | CC50 | 38 µM
O=C1OC2(c3ccccc31)c1cc(Br)c(O)c(Br)c1Oc1c2cc(Br)c(O)c1Br | CCK-8 | 48 h | CC50 | > 200 µM
C=C(C)C(CC=C(C)C)Cc1c(O)cc(OC)c2c1O[C@H](c1ccc(O)cc1O)CC2=O (single isomer, unassigned; (-)) | MTT | – | IC50 | 50.5 µM
